Experimental data taken from BindingDB's records for doi:10.1021/jm00077a013 (Takeda Chemical Industries, 1994).
pIC50: −log10 of the molar value.

Molecular target: T1, Endothelin-1 receptor (Sus scrofa, UniProt Q29010)
T1 sequence (Q29010 whole entry): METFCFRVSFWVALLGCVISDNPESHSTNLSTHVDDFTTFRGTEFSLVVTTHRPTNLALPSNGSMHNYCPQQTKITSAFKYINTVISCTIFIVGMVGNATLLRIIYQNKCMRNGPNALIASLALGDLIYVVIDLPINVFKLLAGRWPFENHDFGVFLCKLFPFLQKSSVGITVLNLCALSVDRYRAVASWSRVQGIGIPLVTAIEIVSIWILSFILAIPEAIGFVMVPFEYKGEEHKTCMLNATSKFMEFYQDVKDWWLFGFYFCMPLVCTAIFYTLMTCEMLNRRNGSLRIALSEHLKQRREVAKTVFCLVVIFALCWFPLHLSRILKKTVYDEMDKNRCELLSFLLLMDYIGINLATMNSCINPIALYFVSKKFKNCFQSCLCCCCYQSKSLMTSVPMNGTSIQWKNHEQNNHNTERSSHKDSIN
Experiment: Tested for the competitive binding versus [125I]- ET-1 determined in porcine cardiac ventricular membrane for Endothelin A receptor
Outline: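 Membranes (porcine cardiac ventricle at 12 μg/mL for ETA; bovine cerebrum at 150 μg/mL for ETB) in pH 7.2 Tris/EGTA/Mg acetate/0.1% BSA buffer with protease inhibitors. Incubated with 100 pM [125I]ET-1 and varied compound for 1 h at 25 °C, then filtered and counted by gamma counter. IC50 given as mean ± SEM of ≥3 determinations.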

## CC[C@H](C)[C@H](NC(=O)[C@H](CC1CCCCC1)NC(=O)[C@@H](NC(=O)[C@H](CC(C)C)NC(=O)[C@H](Cc1c[nH]cn1)NC(=O)[C@@H]1CSSC[C@H](N)C(=O)N[C@@H](CO)C(=O)N[C@H]2CSSC[C@H](NC(=O)[C@H](CCC(=O)O)NC(=O)[C@H](CCCCN)NC(=O)[C@H](CC(=O)O)NC(=O)[C@H](CCSC)NC(=O)[C@H](CC(C)C)NC(=O)[C@H](CO)NC(=O)[C@H](CO)NC2=O)C(=O)N[C@@H](C(C)C)C(=O)N[C@@H](Cc2ccc(O)cc2)C(=O)N[C@@H](Cc2ccccc2)C(=O)N1)[C@@H](C)O)C(=O)N[C@@H](Cc1c[nH]c2ccccc12)C(=O)O
  pIC50: 9.15
